In brackets after ≈: the same amount, converted by molar mass.
How the values were obtained:
Type in all cases: functional
Klebsiella pneumoniae [1] = assay: Antibacterial activity against Klebsiella pneumoniae JS-123 assessed as bacterial growth inhibition by broth microdilution assay
Method in brief: (§1)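 Broth microdilution. Bacteria from glycerol stocks were grown overnight on blood agar at 37 °C, then colonies were suspended in TSB and grown to OD600 0.5. Compounds were dissolved in DMSO at 6.4 mg mL−1 (stock) and serially diluted in CAMHB (Mg2+ 12.5, Ca2+ 20 μg mL−1) in polypropylene plates. Inoculum was 10^6 CFU mL−1 final, incubated at 37 °C. MIC = lowest concentration without visible growth; values consistent across at least triplicate experiments.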

Pseudomonas aeruginosa [2] = assay: Antibacterial activity against Pseudomonas aeruginosa NRZ 08418 assessed as bacterial growth inhibition by broth microdilution assay; method in brief: as §1
Klebsiella pneumoniae [3] = assay: Antibacterial activity against Klebsiella pneumoniae NCTC 13443 assessed as bacterial growth inhibition by broth microdilution assay; method in brief: as §1
Escherichia coli [4] = assay: Antibacterial activity against Escherichia coli ATCC 25922 assessed as bacterial growth inhibition by broth microdilution assay; method in brief: as §1
Pseudomonas aeruginosa [5] = assay: Antibacterial activity against Pseudomonas aeruginosa ATCC 27853 assessed as bacterial growth inhibition by broth microdilution assay; method in brief: as §1
Acinetobacter baumannii [6] = assay: Antibacterial activity against Acinetobacter baumannii ATCC 19606 assessed as bacterial growth inhibition by broth microdilution assay
Method in brief: (§2)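 Broth microdilution MIC. Strains grown overnight on blood agar at 37 °C, colonies suspended in TSB and grown to OD600 0.5. Compounds dissolved in DMSO (6.4 mg mL−1 stock), diluted serially in CAMHB (12.5 μg mL−1 Mg2+, 20 μg mL−1 Ca2+) on polypropylene plates. Final inoculum 10^6 CFU mL−1, 37 °C under gas-permeable membrane. MIC is the lowest concentration with no visible growth, consistent across at least triplicate experiments.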

Acinetobacter baumannii [7] = assay: Antibacterial activity against Acinetobacter baumannii ATCC 17978 assessed as bacterial growth inhibition by broth microdilution assay; method in brief: as §2
Acinetobacter baumannii [8] = assay: Antibacterial activity against multidrug-resistant Acinetobacter baumannii assessed as bacterial growth inhibition by broth microdilution assay; method in brief: as §2
Escherichia coli [9] = assay: Antibacterial activity against multidrug-resistant Escherichia coli NCTC 13846 assessed as bacterial growth inhibition by broth microdilution assay; method in brief: as §2
Klebsiella pneumoniae [10] = assay: Antibacterial activity against Klebsiella pneumoniae ATCC 13883 assessed as bacterial growth inhibition by broth microdilution assay; method in brief: as §1
Pseudomonas aeruginosa [11] = assay: Antibacterial activity against Pseudomonas aeruginosa NRZ 03961 assessed as bacterial growth inhibition by broth microdilution assay; method in brief: as §1
Acinetobacter baumannii [12] = assay: Antibacterial activity against Acinetobacter baumannii 2018-006 assessed as bacterial growth inhibition by broth microdilution assay; method in brief: as §2
Escherichia coli [13] = assay: Antibacterial activity against Escherichia coli 1313 assessed as bacterial growth inhibition by broth microdilution assay; method in brief: as §1

| Compound | MIC (Klebsiella pneumoniae [1]) | MIC (Pseudomonas aeruginosa [2]) | MIC (Klebsiella pneumoniae [3]) | MIC (Escherichia coli [4]) | MIC (Pseudomonas aeruginosa [5]) | MIC (Acinetobacter baumannii [6]) | MIC (Acinetobacter baumannii [7]) | MIC (Acinetobacter baumannii [8]) | MIC (Escherichia coli [9]) | MIC (Klebsiella pneumoniae [10]) | MIC (Pseudomonas aeruginosa [11]) | MIC (Acinetobacter baumannii [12]) | MIC (Escherichia coli [13]) |
| --- | --- | --- | --- | --- | --- | --- | --- | --- | --- | --- | --- | --- | --- |
| CC(C)C[C@@H]1NC(=O)[C@@H](Cc2ccccc2)NC(=O)[C@H](CCN)NC(=O)[C@@H](NC(=O)CNC(=O)[C@@H](NC(=O)[C@H](N)CSSCc2cccc(Cl)c2)[C@@H](C)O)CCNC(=O)[C@H]([C@@H](C)O)NC(=O)[C@H](CCN)NC(=O)[C@H](CCN)NC1=O | 0.5 µg/mL (≈ 0.424 µM) | 4 µg/mL (≈ 3.39 µM) | 0.5 µg/mL (≈ 0.424 µM) | 2 µg/mL (≈ 1.7 µM) | 4 µg/mL (≈ 3.39 µM) | 1 µg/mL (≈ 0.848 µM) | 1 µg/mL (≈ 0.848 µM) | 1 µg/mL (≈ 0.848 µM) | 8 µg/mL (≈ 6.78 µM) | 1 µg/mL (≈ 0.848 µM) | 4 µg/mL (≈ 3.39 µM) | 1 µg/mL (≈ 0.848 µM) | 0.25 µg/mL (≈ 0.212 µM) |
| CC(C)C[C@@H]1NC(=O)[C@@H](Cc2ccccc2)NC(=O)[C@H](CCN)NC(=O)[C@@H](NC(=O)[C@H](CN)NC(=O)[C@@H](NC(=O)[C@H](N)CSSCCC2CCCCC2)[C@@H](C)O)CCNC(=O)[C@H]([C@@H](C)O)NC(=O)[C@H](CCN)NC(=O)[C@H](CCN)NC1=O | 0.5 µg/mL (≈ 0.419 µM) | 2 µg/mL (≈ 1.67 µM) | 1 µg/mL (≈ 0.837 µM) | 1 µg/mL (≈ 0.837 µM) | 2 µg/mL (≈ 1.67 µM) | 0.5 µg/mL (≈ 0.419 µM) | 1 µg/mL (≈ 0.837 µM) | 1 µg/mL (≈ 0.837 µM) | 2 µg/mL (≈ 1.67 µM) | 1 µg/mL (≈ 0.837 µM) | 2 µg/mL (≈ 1.67 µM) | 0.5 µg/mL (≈ 0.419 µM) | 0.5 µg/mL (≈ 0.419 µM) |
| CC(C)CCSSC[C@@H](N)C(=O)N[C@H](C(=O)NCC(=O)N[C@H]1CCNC(=O)[C@H]([C@@H](C)O)NC(=O)[C@H](CCN)NC(=O)[C@H](CCN)NC(=O)[C@H](CC(C)C)NC(=O)[C@@H](Cc2ccccc2)NC(=O)[C@H](CCN)NC1=O)[C@@H](C)O | 0.5 µg/mL (≈ 0.444 µM) | 4 µg/mL (≈ 3.55 µM) | 0.5 µg/mL (≈ 0.444 µM) | 2 µg/mL (≈ 1.78 µM) | 4 µg/mL (≈ 3.55 µM) | 0.5 µg/mL (≈ 0.444 µM) | 0.5 µg/mL (≈ 0.444 µM) | 0.5 µg/mL (≈ 0.444 µM) | 16 µg/mL (≈ 14.2 µM) | 0.5 µg/mL (≈ 0.444 µM) | 4 µg/mL (≈ 3.55 µM) | 0.5 µg/mL (≈ 0.444 µM) | 0.25 µg/mL (≈ 0.222 µM) |
| CC(C)C[C@@H]1NC(=O)[C@@H](Cc2ccccc2)NC(=O)[C@H](CCN)NC(=O)[C@@H](NC(=O)[C@@H](CCN)NC(=O)[C@@H](NC(=O)[C@H](N)CSSCCC2CCCCC2)[C@@H](C)O)CCNC(=O)[C@H]([C@@H](C)O)NC(=O)[C@H](CCN)NC(=O)[C@H](CCN)NC1=O | 1 µg/mL (≈ 0.827 µM) | 2 µg/mL (≈ 1.65 µM) | 1 µg/mL (≈ 0.827 µM) | 2 µg/mL (≈ 1.65 µM) | 2 µg/mL (≈ 1.65 µM) | 0.5 µg/mL (≈ 0.414 µM) | 1 µg/mL (≈ 0.827 µM) | 1 µg/mL (≈ 0.827 µM) | 4 µg/mL (≈ 3.31 µM) | 1 µg/mL (≈ 0.827 µM) | 2 µg/mL (≈ 1.65 µM) | 0.5 µg/mL (≈ 0.414 µM) | 0.5 µg/mL (≈ 0.414 µM) |
| CC(C)C[C@@H]1NC(=O)[C@@H](Cc2ccccc2)NC(=O)[C@H](CCN)NC(=O)[C@@H](NC(=O)[C@@H](CO)NC(=O)[C@@H](NC(=O)[C@H](N)CSSCCC2CCCCC2)[C@@H](C)O)CCNC(=O)[C@H]([C@@H](C)O)NC(=O)[C@H](CCN)NC(=O)[C@H](CCN)NC1=O | 1 µg/mL (≈ 0.836 µM) | 4 µg/mL (≈ 3.35 µM) | 1 µg/mL (≈ 0.836 µM) | 2 µg/mL (≈ 1.67 µM) | 4 µg/mL (≈ 3.35 µM) | 0.25 µg/mL (≈ 0.209 µM) | 1 µg/mL (≈ 0.836 µM) | 1 µg/mL (≈ 0.836 µM) | 8 µg/mL (≈ 6.69 µM) | 1 µg/mL (≈ 0.836 µM) | 4 µg/mL (≈ 3.35 µM) | 0.5 µg/mL (≈ 0.418 µM) | 1 µg/mL (≈ 0.836 µM) |
| CC(C)CCSSC[C@@H](N)C(=O)N[C@H](C(=O)N[C@H](CCN)C(=O)N[C@H]1CCNC(=O)[C@H]([C@@H](C)O)NC(=O)[C@H](CCN)NC(=O)[C@H](CCN)NC(=O)[C@H](CC(C)C)NC(=O)[C@@H](Cc2ccccc2)NC(=O)[C@H](CCN)NC1=O)[C@@H](C)O | 0.25 µg/mL (≈ 0.214 µM) | 2 µg/mL (≈ 1.71 µM) | 0.5 µg/mL (≈ 0.428 µM) | 2 µg/mL (≈ 1.71 µM) | 1 µg/mL (≈ 0.856 µM) | 0.25 µg/mL (≈ 0.214 µM) | 0.25 µg/mL (≈ 0.214 µM) | 0.5 µg/mL (≈ 0.428 µM) | 8 µg/mL (≈ 6.85 µM) | 0.5 µg/mL (≈ 0.428 µM) | 2 µg/mL (≈ 1.71 µM) | 0.25 µg/mL (≈ 0.214 µM) | 0.25 µg/mL (≈ 0.214 µM) |
| CC(C)CCSSC[C@@H](N)C(=O)N[C@H](C(=O)N[C@H](CN)C(=O)N[C@H]1CCNC(=O)[C@H]([C@@H](C)O)NC(=O)[C@H](CCN)NC(=O)[C@H](CCN)NC(=O)[C@H](CC(C)C)NC(=O)[C@@H](Cc2ccccc2)NC(=O)[C@H](CCN)NC1=O)[C@@H](C)O | 0.5 µg/mL (≈ 0.433 µM) | 4 µg/mL (≈ 3.46 µM) | 0.5 µg/mL (≈ 0.433 µM) | 2 µg/mL (≈ 1.73 µM) | 1 µg/mL (≈ 0.866 µM) | 0.25 µg/mL (≈ 0.217 µM) | 0.25 µg/mL (≈ 0.217 µM) | 0.25 µg/mL (≈ 0.217 µM) | 8 µg/mL (≈ 6.93 µM) | 0.5 µg/mL (≈ 0.433 µM) | 2 µg/mL (≈ 1.73 µM) | 0.25 µg/mL (≈ 0.217 µM) | 0.5 µg/mL (≈ 0.433 µM) |
